Laboratory results: ChEMBL document CHEMBL2203123, “Synthesis and biological evaluation of some hydrazone derivatives as new anticandidal and anticancer agents” (Eur J Med Chem, 2012)
≈ marks a conversion by molar mass, not a printed value. One block for each molecule: values may come before it.

Experiments:
[1] = test system: Salmonella typhimurium; experiment: Genotoxicity against Salmonella typhimurium TA100 assessed as fold increase in revertants at 0.625 mg/ml after 90 mins by Ames MPF test in presence of S9 fraction relative to baseline; format: toxicity, organism-based; settings: salmonella enterica subsp. enterica serovar typhimurium, s9, 1.5 h
Summary of the method: (§1)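 Ames MPF fluctuation test, TA98 and TA100: overnight cultures reincubated 90 min, then exposed 90 min at 37 °C to compounds at 0.156-5 mg/mL (in DMSO) with or without 4.5% v/v S9; indicator medium added, 48 wells per sample scored yellow after 48 h, triplicate. Fold over baseline = mean positive wells / (mean of DMSO control + 1 SD).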

[2] = test system: Nakaseomyces glabratus; experiment: Antifungal activity against Candida glabrata Anadolu University clinical isolate after 24 hrs by microdilution susceptibility assay; format: functional
Summary of the method: (§2)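 Broth microdilution in Mueller Hinton Broth, compounds from DMSO stocks diluted serially; inocula standardized to 10^6 CFU/mL (McFarland 0.5) from overnight MHB cultures. Plates held 37 °C for 24 h; MIC taken as first well without turbidity, aided by 1% tetrazolium violet added for 3 h at 37 °C. Ketoconazole reference.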

[3] = Genotoxicity against Salmonella typhimurium TA1535/pSK1002 assessed as induction ratio at 5 mg/ml by umuC assay in absence of S9 fraction; format: toxicity, organism-based; settings: salmonella enterica subsp. enterica serovar typhimurium, Salmonella typhimurium TA1535/pSK1002 without S9 fraction
Summary of the method: (§3)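 umuC Easy CS: TA1535/pSK1002 grown overnight in ampicillin TG medium at 37 °C, then exposed 2 h at 37 °C to compounds at 5, 2.5, 1.25, 0.63 mg/mL with or without S9. Diluted into fresh medium for 2 h growth (OD600), then β-galactosidase with ONPG 30 min at 28 °C, OD420. Positive controls 2-aminoanthracene (+S9), […] (−S9).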

[4] = test system: Salmonella typhimurium; experiment: Genotoxicity against Salmonella typhimurium TA1535/pSK1002 assessed as growth factor ratio at 5 mg/ml by umuC assay in presence of S9 fraction; format: toxicity, organism-based; settings: salmonella enterica subsp. enterica serovar typhimurium; summary of the method: as §3
[5] = test system: Salmonella typhimurium; experiment: Genotoxicity against Salmonella typhimurium TA1535/pSK1002 assessed as induction ratio at 2.5 mg/ml by umuC assay in presence of S9 fraction; format: toxicity, organism-based; settings: salmonella enterica subsp. enterica serovar typhimurium; summary of the method: as §3
[6] = test system: Salmonella typhimurium; experiment: Genotoxicity against Salmonella typhimurium TA100 assessed as fold increase in revertants at 1.25 mg/ml after 90 mins by Ames MPF test in presence of S9 fraction relative to baseline; format: toxicity, organism-based; settings: salmonella enterica subsp. enterica serovar typhimurium, s9, 1.5 h; summary of the method: as §1
[7] = test system: Salmonella typhimurium; experiment: Genotoxicity against Salmonella typhimurium TA1535/pSK1002 assessed as growth factor ratio at 2.5 mg/ml by umuC assay in absence of S9 fraction; format: toxicity, organism-based; settings: salmonella enterica subsp. enterica serovar typhimurium; summary of the method: as §3
[8] = test system: Pichia kudriavzevii; experiment: Antifungal activity against Candida krusei NRRL Y-7179 after 24 hrs by microdilution susceptibility assay; format: functional; settings: NRRL Y-7179, 24 h; summary of the method: as §2
[9] = test system: Salmonella typhimurium; experiment: Genotoxicity against Salmonella typhimurium TA100 assessed as fold increase in revertants at 0.156 mg/ml after 90 mins by Ames MPF test in presence of S9 fraction relative to baseline; format: toxicity, organism-based; settings: salmonella enterica subsp. enterica serovar typhimurium, s9, 1.5 h; summary of the method: as §1
[10] = test system: Salmonella typhimurium; experiment: Genotoxicity against Salmonella typhimurium TA100 assessed as fold increase in revertants at 0.3125 mg/ml after 90 mins by Ames MPF test in absence of S9 fraction relative to baseline; format: toxicity, organism-based; settings: salmonella enterica subsp. enterica serovar typhimurium, 1.5 h; summary of the method: as §1
[11] = test system: Salmonella typhimurium; experiment: Genotoxicity against Salmonella typhimurium TA98 assessed as fold increase in revertants at 2.5 mg/ml after 90 mins by Ames MPF test in presence of S9 fraction relative to baseline; format: toxicity, organism-based; settings: salmonella enterica subsp. enterica serovar typhimurium, s9, 1.5 h; summary of the method: as §1
[12] = test system: Salmonella typhimurium; experiment: Genotoxicity against Salmonella typhimurium TA98 assessed as fold increase in revertants at 5 mg/ml after 90 mins by Ames MPF test in absence of S9 fraction relative to baseline; format: toxicity, organism-based; settings: salmonella enterica subsp. enterica serovar typhimurium, 1.5 h; summary of the method: as §1
[13] = test system: Salmonella typhimurium; experiment: Genotoxicity against Salmonella typhimurium TA1535/pSK1002 assessed as growth factor ratio at 2.5 mg/ml by umuC assay in presence of S9 fraction; format: toxicity, organism-based; settings: salmonella enterica subsp. enterica serovar typhimurium; summary of the method: as §3
[14] = Genotoxicity against Salmonella typhimurium TA1535/pSK1002 assessed as induction ratio at 1.25 mg/ml by umuC assay in absence of S9 fraction; format: toxicity, organism-based; settings: salmonella enterica subsp. enterica serovar typhimurium, Salmonella typhimurium TA1535/pSK1002 without S9 fraction; summary of the method: as §3
[15] = test system: Salmonella typhimurium; experiment: Genotoxicity against Salmonella typhimurium TA100 assessed as fold increase in revertants at 0.625 mg/ml after 90 mins by Ames MPF test in absence of S9 fraction relative to baseline; format: toxicity, organism-based; settings: salmonella enterica subsp. enterica serovar typhimurium, 1.5 h; summary of the method: as §1
[16] = test system: Salmonella typhimurium; experiment: Genotoxicity against Salmonella typhimurium TA1535/pSK1002 assessed as induction ratio at 0.63 mg/ml by umuC assay in absence of S9 fraction; format: toxicity, organism-based; settings: salmonella enterica subsp. enterica serovar typhimurium; summary of the method: as §3
[17] = test system: Salmonella typhimurium; experiment: Genotoxicity against Salmonella typhimurium TA98 assessed as fold increase in revertants at 1.25 mg/ml after 90 mins by Ames MPF test in presence of S9 fraction relative to baseline; format: toxicity, organism-based; settings: salmonella enterica subsp. enterica serovar typhimurium, s9, 1.5 h; summary of the method: as §1
[18] = test system: Salmonella typhimurium; experiment: Genotoxicity against Salmonella typhimurium TA98 assessed as fold increase in revertants at 1.25 mg/ml after 90 mins by Ames MPF test in absence of S9 fraction relative to baseline; format: toxicity, organism-based; settings: salmonella enterica subsp. enterica serovar typhimurium, 1.5 h; summary of the method: as §1
[19] = test system: Salmonella typhimurium; experiment: Genotoxicity against Salmonella typhimurium TA1535/pSK1002 assessed as growth factor ratio at 0.63 mg/ml by umuC assay in absence of S9 fraction; format: toxicity, organism-based; settings: salmonella enterica subsp. enterica serovar typhimurium; summary of the method: as §3
[20] = test system: Candida albicans; experiment: Antifungal activity against Candida albicans ATCC 90028 after 24 hrs by microdilution susceptibility assay; format: functional; settings: ATCC 90028, 24 h; summary of the method: as §2
[21] = test system: Salmonella typhimurium; experiment: Genotoxicity against Salmonella typhimurium TA98 assessed as fold increase in revertants at 0.156 mg/ml after 90 mins by Ames MPF test in absence of S9 fraction relative to baseline; format: toxicity, organism-based; settings: salmonella enterica subsp. enterica serovar typhimurium, 1.5 h; summary of the method: as §1
[22] = test system: Salmonella typhimurium; experiment: Genotoxicity against Salmonella typhimurium TA98 assessed as fold increase in revertants at 0.3125 mg/ml after 90 mins by Ames MPF test in presence of S9 fraction relative to baseline; format: toxicity, organism-based; settings: salmonella enterica subsp. enterica serovar typhimurium, s9, 1.5 h; summary of the method: as §1
[23] = test system: Nakaseomyces glabratus; experiment: Antifungal activity against Candida glabrata Osmangazi University clinical isolate after 24 hrs by microdilution susceptibility assay; format: functional; summary of the method: as §2
[24] = test system: Salmonella typhimurium; experiment: Genotoxicity against Salmonella typhimurium TA98 assessed as fold increase in revertants at 0.3125 mg/ml after 90 mins by Ames MPF test in absence of S9 fraction relative to baseline; format: toxicity, organism-based; settings: salmonella enterica subsp. enterica serovar typhimurium, 1.5 h; summary of the method: as §1
[25] = Genotoxicity against Salmonella typhimurium TA1535/pSK1002 assessed as induction ratio at 0.63 mg/ml by umuC assay in presence of S9 fraction; format: toxicity, organism-based; settings: salmonella enterica subsp. enterica serovar typhimurium, Salmonella typhimurium TA1535/pSK1002 with S9 fraction; summary of the method: as §3
[26] = test system: Salmonella typhimurium; experiment: Genotoxicity against Salmonella typhimurium TA98 assessed as fold increase in revertants at 0.156 mg/ml after 90 mins by Ames MPF test in presence of S9 fraction relative to baseline; format: toxicity, organism-based; settings: salmonella enterica subsp. enterica serovar typhimurium, s9, 1.5 h; summary of the method: as §1
[27] = test system: Candida albicans; experiment: Antifungal activity against Candida albicans ATCC 10231 after 24 hrs by microdilution susceptibility assay; format: functional; settings: ATCC 10231, 24 h; summary of the method: as §2
[28] = test system: Salmonella typhimurium; experiment: Genotoxicity against Salmonella typhimurium TA100 assessed as fold increase in revertants at 0.3125 mg/ml after 90 mins by Ames MPF test in presence of S9 fraction relative to baseline; format: toxicity, organism-based; settings: salmonella enterica subsp. enterica serovar typhimurium, s9, 1.5 h; summary of the method: as §1
[29] = test system: Salmonella typhimurium; experiment: Genotoxicity against Salmonella typhimurium TA100 assessed as fold increase in revertants at 2.5 mg/ml after 90 mins by Ames MPF test in absence of S9 fraction relative to baseline; format: toxicity, organism-based; settings: salmonella enterica subsp. enterica serovar typhimurium, 1.5 h; summary of the method: as §1

MIC [2]: 50 µg/mL (≈ 157 µM) | MIC [8]: 62.5 µg/mL (≈ 196 µM) | MIC [20]: 50 µg/mL (≈ 157 µM) | MIC [23]: 500 µg/mL (≈ 1570 µM) | MIC [27]: 125 µg/mL (≈ 391 µM)
SMILES: CN(C)c1ccc(/C=N/NC(=O)CSc2nnnn2C)cc1
fold change (FC) [1]: 0.18 | fold induction at 5 mg/ml [3]: 0.565 | Ratio [4]: 2.82 | Ratio [5]: 0.598 | fold change (FC) [6]: 0.26 | Ratio [7]: 1.743 | fold change (FC) [9]: 0.33 | fold change (FC) [10]: 1.19 | fold change (FC) [11]: 1.14 | fold change (FC) [12]: 0 | Ratio [13]: 1.992 | fold induction at 1.25 mg/ml [14]: 1.13 | fold change (FC) [15]: 1.38 | Ratio [16]: 1.36 | fold change (FC) [17]: 0.86 | fold change (FC) [18]: 0.64 | Ratio [19]: 0.962 | fold change (FC) [21]: 0.32 | fold change (FC) [22]: 0.57 | fold change (FC) [24]: 1.27 | fold induction at 0.63 mg/ml [25]: 0.704 | fold change (FC) [26]: 0.86 | fold change (FC) [28]: 0.47 | fold change (FC) [29]: 1.14

MIC [2]: 500 µg/mL (≈ 1710 µM) | MIC [8]: 500 µg/mL (≈ 1710 µM) | MIC [20]: 1000 µg/mL (≈ 3420 µM) | MIC [23]: 1000 µg/mL (≈ 3420 µM) | MIC [27]: 500 µg/mL (≈ 1710 µM)
SMILES: Cn1nnnc1SCC(=O)N/N=C/c1ccc(O)cc1
fold change (FC) [1]: 0.7 | fold induction at 5 mg/ml [3]: 0.661 | Ratio [4]: 2.139 | Ratio [5]: 0.657 | fold change (FC) [6]: 0.59 | Ratio [7]: 1.397 | fold change (FC) [9]: 0.63 | fold change (FC) [10]: 0.41 | fold change (FC) [11]: 0.53 | fold change (FC) [12]: 0.26 | Ratio [13]: 1.663 | fold induction at 1.25 mg/ml [14]: 0.99 | fold change (FC) [15]: 0.66 | Ratio [16]: 1.181 | fold change (FC) [17]: 0.63 | fold change (FC) [18]: 0.13 | Ratio [19]: 1.009 | fold change (FC) [21]: 0.52 | fold change (FC) [22]: 0.53 | fold change (FC) [24]: 0.13 | fold induction at 0.63 mg/ml [25]: 0.797 | fold change (FC) [26]: 0.32 | fold change (FC) [28]: 0.63 | fold change (FC) [29]: 0.33
